Reference: ChEMBL document CHEMBL3804761, “Synthesis of a stable and orally bioavailable englerin analogue” (Bioorg Med Chem Lett, 2016)

Columns and labels:
Assay type in all cases: functional
[1] = Growth inhibition of human SF268 cells assessed as cell growth at 10 uM incubated for 48 hrs by sulforhodamine B assay relative to control; conditions: SF-268, 48 h, read-out: Activity
Method in brief: (§1)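 Run in the standard NCI 60-cell-line screen. Cells were exposed to drug for two days, and the read-out was sulforhodamine B staining. Compound was tested at a single final concentration of 10 µM in every line, and results are reported as growth percent.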

[2] = Growth inhibition of human SF539 cells assessed as cell growth at 10 uM incubated for 48 hrs by sulforhodamine B assay relative to control; conditions: SF-539, 48 h, read-out: Activity
Method in brief: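 Single-dose screen in the NCI 60-cell-line panel at one final concentration of 10 µM. Two-day drug exposure with a sulforhodamine B endpoint. Values are growth percent for each cell line.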

U-251 = assay: Growth inhibition of human U251 cells assessed as cell growth at 10 uM incubated for 48 hrs by sulforhodamine B assay relative to control; conditions: U-251, 48 h, read-out: Activity
Method in brief: (§2)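 NCI 60-cell line standard protocol, one-dose screen: single final concentration 10 µM, 2-day drug exposure, sulforhodamine B (SRB) endpoint; read-out is growth percent relative to untreated control.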

MDA-MB-435 = assay: Growth inhibition of human MDA-MB-435 cells assessed as cell growth at 10 uM incubated for 48 hrs by sulforhodamine B assay relative to control; conditions: MDA-MB-435, 48 h, read-out: Activity; method in brief: as §1
[3] = Growth inhibition of human UACC62 cells assessed as cell growth at 10 uM incubated for 48 hrs by sulforhodamine B assay relative to control; conditions: UACC-62, 48 h, read-out: Activity; method in brief: as §2
[4] = Growth inhibition of human DU145 cells assessed as cell growth at 10 uM incubated for 48 hrs by sulforhodamine B assay relative to control; conditions: DU-145, 48 h, read-out: Activity; method in brief: as §1
MDA-MB-231 = assay: Growth inhibition of human MDA-MB-231 cells assessed as cell growth at 10 uM incubated for 48 hrs by sulforhodamine B assay relative to control; conditions: MDA-MB-231, 48 h, read-out: Activity; method in brief: as §1
T47D = assay: Growth inhibition of human T47D cells assessed as cell growth at 10 uM incubated for 48 hrs by sulforhodamine B assay relative to control; conditions: read-out: Activity; method in brief: as §2
[5] = Growth inhibition of human RXF393 cells assessed as cell growth at 10 uM incubated for 48 hrs by sulforhodamine B assay relative to control; conditions: RXF 393, 48 h, read-out: Activity; method in brief: as §1
SR [6] = assay: Growth inhibition of human SR cells incubated for 48 hrs by sulforhodamine B assay; conditions: for TGI: read-out: pTGI (converted)
Method in brief: (§3)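 Tested in the standard NCI 60-cell-line protocol with two-day drug exposure and a sulforhodamine B endpoint. Compounds were first screened at a single final concentration of 10 µM, reported as growth percent. They were then run as five 10-fold dilutions starting from a high concentration of 100 µM to give dose-response curves.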

NCI-H23 = assay: Growth inhibition of human NCI-H23 cells incubated for 48 hrs by sulforhodamine B assay; conditions: NCI-H23, 48 h; for TGI: read-out: pTGI (converted)
Method in brief: (§4)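 NCI 60-cell-line panel, standard protocol. Cells exposed to compound for two days, growth read by sulforhodamine B staining. Tested at five 10-fold dilutions, top concentration 100 µM, to give dose-response curves.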

[7] = Growth inhibition of human HCC2998 cells incubated for 48 hrs by sulforhodamine B assay; conditions: HCC 2998, 48 h; for TGI: read-out: pTGI (converted); method in brief: as §4
[8] = Growth inhibition of human HCT116 cells incubated for 48 hrs by sulforhodamine B assay; conditions: HCT-116, 48 h; for TGI: read-out: pTGI (converted); method in brief: as §4
HT-29 = assay: Growth inhibition of human HT-29 cells incubated for 48 hrs by sulforhodamine B assay; conditions: HT-29, 48 h; for TGI: read-out: pTGI (converted); method in brief: as §4
Malme-3M = assay: Growth inhibition of human MALME-3M cells incubated for 48 hrs by sulforhodamine B assay; conditions: for TGI: read-out: pTGI (converted); method in brief: as §4
SK-MEL-28 = assay: Growth inhibition of human SK-MEL-28 cells incubated for 48 hrs by sulforhodamine B assay; conditions: SK-MEL-28, 48 h; for TGI: read-out: pTGI (converted); method in brief: as §4
[9] = Growth inhibition of human UACC257 cells incubated for 48 hrs by sulforhodamine B assay; conditions: UACC-257, 48 h; for CC50: read-out: pLC50 (the source's name) (converted); for TGI: read-out: pTGI (converted); method in brief: as §3
[10] = Growth inhibition of human IGROV1 cells incubated for 48 hrs by sulforhodamine B assay; conditions: IGROV-1, 48 h; for CC50: read-out: pLC50 (the source's name) (converted); for TGI: read-out: pTGI (converted); method in brief: as §4
NCI/ADR-RES = assay: Growth inhibition of human NCI/ADR-RES cells incubated for 48 hrs by sulforhodamine B assay; conditions: for TGI: read-out: pTGI (converted); method in brief: as §4
[11] = Growth inhibition of human SKOV3 cells incubated for 48 hrs by sulforhodamine B assay; conditions: SK-OV-3, 48 h; for TGI: read-out: pTGI (converted); method in brief: as §3
A498 = assay: Growth inhibition of human A498 cells incubated for 48 hrs by sulforhodamine B assay; conditions: A498, 48 h; for TGI: read-out: pTGI (converted)
[12] = Growth inhibition of human Caki1 cells incubated for 48 hrs by sulforhodamine B assay; conditions: CAKI-1, 48 h; for TGI: read-out: pTGI (converted); method in brief: as §4
[13] = Growth inhibition of human BT549 cells incubated for 48 hrs by sulforhodamine B assay; conditions: BT-549, 48 h; for CC50: read-out: pLC50 (the source's name) (converted); for TGI: read-out: pTGI (converted); method in brief: as §4
MDA-MB-468 = assay: Growth inhibition of human MDA-MB-468 cells incubated for 48 hrs by sulforhodamine B assay; conditions: MDA-MB-468, 48 h; for CC50: read-out: pLC50 (the source's name) (converted); for TGI: read-out: pTGI (converted); method in brief: as §4
K562 = assay: Growth inhibition of human K562 cells incubated for 48 hrs by sulforhodamine B assay; conditions: K562, 48 h; method in brief: as §4
[14] = Growth inhibition of human MOLT4 cells assessed as cell growth at 10 uM incubated for 48 hrs by sulforhodamine B assay relative to control; conditions: MOLT-4, 48 h, read-out: Activity; method in brief: as §1
SR [15] = assay: Growth inhibition of human SR cells assessed as cell growth at 10 uM incubated for 48 hrs by sulforhodamine B assay relative to control; conditions: read-out: Activity; method in brief: as §1
NCI-H226 = assay: Growth inhibition of human NCI-H226 cells assessed as cell growth at 10 uM incubated for 48 hrs by sulforhodamine B assay relative to control; conditions: NCI-H226, 48 h, read-out: Activity; method in brief: as §1

Compound: CC(C)[C@@]12C[C@@H](NC(=O)CO)[C@@](C)(O1)[C@@H]1CC[C@@H](C)[C@H]1[C@@H]2OC(=O)c1ccc2ccccc2c1
- growth at 10 µM [1]: 79%
- growth at 10 µM [2]: 84.6%
- growth at 10 µM (U-251): 79.3%
- growth at 10 µM (MDA-MB-435): 94%
- growth at 10 µM [3]: 85%
- growth at 10 µM [4]: 98.4%
- growth at 10 µM (MDA-MB-231): 101%
- growth at 10 µM (T47D): 67.9%
- growth at 10 µM [5]: 61.6%
- GI50 (SR [6]): 17.8 µM
- LC50 (SR [6]): 81.3 µM
- TGI (SR [6]): 38 µM
- GI50 (NCI-H23): 14.1 µM
- LC50 (NCI-H23): 57.5 µM
- TGI (NCI-H23): 28.2 µM
- GI50 [7]: 15.8 µM
- LC50 [7]: 57.5 µM
- TGI [7]: 30.2 µM
- GI50 [8]: 14.1 µM
- LC50 [8]: 53.7 µM
- TGI [8]: 27.5 µM
- GI50 (HT-29): 17.4 µM
- LC50 (HT-29): 60.3 µM
- TGI (HT-29): 32.4 µM
- GI50 (Malme-3M): 16.2 µM
- LC50 (Malme-3M): 69.2 µM
- TGI (Malme-3M): 33.1 µM
- GI50 (SK-MEL-28): 16.6 µM
- LC50 (SK-MEL-28): 57.5 µM
- TGI (SK-MEL-28): 30.9 µM
- GI50 [9]: 16.2 µM
- CC50 [9]: 64.6 µM
- TGI [9]: 32.4 µM
- GI50 [10]: 17.8 µM
- CC50 [10]: 61.7 µM
- TGI [10]: 33.1 µM
- GI50 (NCI/ADR-RES): 11 µM
- LC50 (NCI/ADR-RES): 57.5 µM
- TGI (NCI/ADR-RES): 25.1 µM
- GI50 [11]: 15.8 µM
- LC50 [11]: 56.2 µM
- TGI [11]: 30.2 µM
- LC50 (A498): 29.5 µM
- GI50 (A498; read-out: GI50): 1.62 µM
- GI50 (A498; read-out: pGI50 (converted)): 1.62 µM
- TGI (A498): 6.31 µM
- GI50 [12]: 10 µM
- LC50 [12]: 50.1 µM
- TGI [12]: 22.4 µM
- GI50 [13]: 14.8 µM
- CC50 [13]: 57.5 µM
- TGI [13]: 28.8 µM
- GI50 (MDA-MB-468): 14.8 µM
- CC50 (MDA-MB-468): 57.5 µM
- TGI (MDA-MB-468): 28.8 µM
- GI50 (K562): 19.5 µM
- CC50 (K562; read-out: pLC50 (the source's name) (converted)): 95.5 µM
- TGI (K562; read-out: pTGI (converted)): 42.7 µM
- growth at 10 µM [14]: 74.9%
- growth at 10 µM (SR [15]): 82.5%
- growth at 10 µM (NCI-H226): 90.2%

Compound: CC(C)[C@@]12C[C@@H](NC(=O)CO)[C@@](C)(O1)[C@@H]1CC[C@@H](C)[C@H]1[C@@H]2OC(=O)/C=C/c1ccccc1
- growth at 10 µM [1]: 84.4%
- growth at 10 µM [2]: 97.2%
- growth at 10 µM (U-251): 92.3%
- growth at 10 µM (MDA-MB-435): 94.6%
- growth at 10 µM [3]: 92.1%
- growth at 10 µM [4]: 110%
- growth at 10 µM (MDA-MB-231): 97.2%
- growth at 10 µM (T47D): 76.3%
- growth at 10 µM [5]: 63.3%
- GI50 (SR [6]): 13.5 µM
- LC50 (SR [6]): > 50.1 µM
- TGI (SR [6]): 37.2 µM
- GI50 (NCI-H23): 14.8 µM
- LC50 (NCI-H23): > 50.1 µM
- TGI (NCI-H23): > 50.1 µM
- GI50 [7]: 15.8 µM
- LC50 [7]: > 50.1 µM
- TGI [7]: > 50.1 µM
- GI50 [8]: 10.7 µM
- LC50 [8]: > 50.1 µM
- TGI [8]: 38 µM
- GI50 (HT-29): 16.6 µM
- LC50 (HT-29): > 50.1 µM
- TGI (HT-29): > 50.1 µM
- GI50 (Malme-3M): 20.9 µM
- LC50 (Malme-3M): > 50.1 µM
- TGI (Malme-3M): > 50.1 µM
- GI50 (SK-MEL-28): 20.9 µM
- LC50 (SK-MEL-28): > 50.1 µM
- TGI (SK-MEL-28): > 50.1 µM
- GI50 [9]: 10.5 µM
- CC50 [9]: > 50.1 µM
- TGI [9]: 45.7 µM
- GI50 [10]: > 50.1 µM
- CC50 [10]: > 50.1 µM
- TGI [10]: > 50.1 µM
- GI50 (NCI/ADR-RES): 3.47 µM
- LC50 (NCI/ADR-RES): > 50.1 µM
- TGI (NCI/ADR-RES): > 50.1 µM
- GI50 [11]: > 50.1 µM
- LC50 [11]: > 50.1 µM
- TGI [11]: > 50.1 µM
- LC50 (A498): 29.5 µM
- GI50 (A498; read-out: GI50): 0.162 µM
- GI50 (A498; read-out: pGI50 (converted)): 0.162 µM
- TGI (A498): 2.45 µM
- GI50 [12]: 9.55 µM
- LC50 [12]: > 50.1 µM
- TGI [12]: > 50.1 µM
- GI50 [13]: 6.92 µM
- CC50 [13]: > 50.1 µM
- TGI [13]: 25.1 µM
- GI50 (MDA-MB-468): 12.3 µM
- CC50 (MDA-MB-468): > 50.1 µM
- TGI (MDA-MB-468): > 50.1 µM
- growth at 10 µM [14]: 76%
- growth at 10 µM (SR [15]): 79.1%
- growth at 10 µM (NCI-H226): 90.8%
